Values belong to the molecule of their own block, whether it stands above or below them. Active and inactive are the calls of the source. The calls are words filed in the database; no cut-off is given here.
Key:
[1] = molecular target: 11-beta-hydroxysteroid dehydrogenase 1 (Mus musculus, UniProt P50172); assay: Inhibition of mouse 11beta-HSD1 expressed in CHO-K1 cells assessed as conversion of [3H]-cortisone to [3H]-cortisol by scintillation proximity assay; format: cell-based
[2] = test system: Mus musculus; assay: Inhibition of 11beta-HSD1 in ICR mouse assessed as inhibition of conversion of [3H]-cortisone to [3H]-cortisol at 10 mg/kg, po administered 4 hrs before [3H]-cortisone challenge; format: functional
Procedure, shortened: (§1)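 Mouse pharmacodynamic model. Compound given 10 mg/kg PO, then 3H-cortisone by tail vein injection 1, 4 or 16 h after dosing. […] Plasma compound levels were measured after the PD studies.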

[3] = molecular target: T1, Nuclear receptor subfamily 1 group I member 2 (Homo sapiens, UniProt O75469); assay: Activation of PXR
T1 sequence (O75469 whole entry): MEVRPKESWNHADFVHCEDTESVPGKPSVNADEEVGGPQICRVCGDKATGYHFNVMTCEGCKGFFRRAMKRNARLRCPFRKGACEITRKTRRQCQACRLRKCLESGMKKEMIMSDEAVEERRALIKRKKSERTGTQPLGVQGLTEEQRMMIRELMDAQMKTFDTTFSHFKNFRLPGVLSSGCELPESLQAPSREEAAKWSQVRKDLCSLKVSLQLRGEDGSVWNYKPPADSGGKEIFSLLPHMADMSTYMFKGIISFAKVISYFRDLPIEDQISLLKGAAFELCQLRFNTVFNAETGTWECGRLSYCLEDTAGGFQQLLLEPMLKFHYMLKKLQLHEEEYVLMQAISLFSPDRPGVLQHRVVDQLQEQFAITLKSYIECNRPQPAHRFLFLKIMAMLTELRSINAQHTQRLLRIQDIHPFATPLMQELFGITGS
Procedure, shortened: (§2)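 Cyp induction potential assessed in human liver microsomes; read out as human PXR activation, with test compound at 10 μM.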

[4] = test system: Mus musculus; assay: Inhibition of 11beta-HSD1 in ICR mouse assessed as inhibition of conversion of [3H]-cortisone to [3H]-cortisol at 10 mg/kg, po administered 16 hrs before [3H]-cortisone challenge; format: functional; procedure, shortened: as §1
[5] = molecular target: 11-beta-hydroxysteroid dehydrogenase 1 (Homo sapiens, UniProt P28845); assay: Inhibition of human 11beta-HSD1 expressed in CHO-K1 cells assessed as conversion of [3H]-cortisone to [3H]-cortisol by scintillation proximity assay; format: cell-based
Chain of 11-beta-hydroxysteroid dehydrogenase 1 (Homo sapiens, UniProt P28845) (P28845 whole entry): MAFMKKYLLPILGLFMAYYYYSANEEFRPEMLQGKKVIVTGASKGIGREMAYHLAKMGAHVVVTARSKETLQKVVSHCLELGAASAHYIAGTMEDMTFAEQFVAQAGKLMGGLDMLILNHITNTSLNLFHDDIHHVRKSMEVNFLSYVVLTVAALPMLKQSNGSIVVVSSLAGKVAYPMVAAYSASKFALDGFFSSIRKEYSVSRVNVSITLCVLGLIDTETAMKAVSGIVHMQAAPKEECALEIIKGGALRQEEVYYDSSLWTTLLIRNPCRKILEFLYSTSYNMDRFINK
Procedure, shortened: (§3)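 Scintillation proximity assay (SPA). IC50 values are the average of two determinations.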

[6] = Bioavailability in C57 mouse at 2 mg/kg, iv and 10 mg/kg, po; format: ADME, organism-based; conditions: in vivo
Procedure, shortened: (§4)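 Mouse PK from 2 mg/kg IV and 10 mg/kg oral dosing. The PO AUC is reported normalized to dose.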

[7] = Clearance in C57 mouse at 2 mg/kg, iv; format: ADME, organism-based; set-up: dose 2 mg/kg, route intravenous; conditions: in vivo; procedure, shortened: as §4
[8] = organism: Mus musculus; assay: Antiatherosclerotic activity in Apo-E knockout mouse model; format: functional, organism-based
[9] = Half life in Beagle dog at 0.5 mg/kg, iv and 2 mg/kg, po; format: ADME, organism-based, Canis lupus familiaris; conditions: in vivo
[10] = Solubility of the compound in water; format: physicochemical
[11] = Volume of distribution in Beagle dog at 0.5 mg/kg, iv and 2 mg/kg, po; format: ADME, organism-based, Canis lupus familiaris; conditions: in vivo
[12] = Induction of cytochrome P450 activity in human liver microsomes; format: ADME; procedure, shortened: as §2
[13] = Clearance in Sprague-Dawley rat at 1 mg/kg, iv and 4 mg/kg, po; format: ADME, organism-based; conditions: in vivo
[14] = Half life in C57 mouse at 2 mg/kg, iv and 10 mg/kg, po; format: ADME, organism-based; conditions: in vivo
[15] = Half life in Sprague-Dawley rat at 1 mg/kg, iv and 4 mg/kg, po; format: ADME, organism-based; conditions: in vivo
[16] = organism: Mus musculus; assay: Antiobesity activity in diet-induced obesity mouse model; format: functional, organism-based
[17] = Clearance in Beagle dog at 0.5 mg/kg, iv and 2 mg/kg, po; format: ADME, organism-based, Canis lupus familiaris; conditions: in vivo
[18] = Bioavailability in Beagle dog at 0.5 mg/kg, iv and 2 mg/kg, po; format: ADME, organism-based, Canis lupus familiaris; conditions: in vivo
[19] = Bioavailability in rhesus monkey at 0.5 mg/kg, iv and 2 mg/kg, po; format: ADME, organism-based, Macaca mulatta; conditions: in vivo
[20] = Tmax in C57 mouse at 2 mg/kg, iv and 10 mg/kg, po; format: ADME, organism-based; conditions: in vivo
[21] = Bioavailability in Sprague-Dawley rat 1 mg/kg, iv and 4 mg/kg, po; format: ADME, organism-based; conditions: in vivo
[22] = Half life in rhesus monkey at 0.5 mg/kg, iv and 2 mg/kg, po; format: ADME, organism-based, Macaca mulatta; conditions: in vivo
[23] = Tmax in rhesus monkey at 0.5 mg/kg, iv and 2 mg/kg, po; format: ADME, organism-based, Macaca mulatta; conditions: in vivo
[24] = organism: Mus musculus; assay: Antidiabetic activity in B6-Ay mouse by oral glucose tolerance test; format: functional, organism-based
[25] = Tmax in Sprague-Dawley rat at 1 mg/kg, iv and 4 mg/kg, po; format: ADME, organism-based; conditions: in vivo
[26] = Clearance in rhesus monkey at 0.5 mg/kg, iv and 2 mg/kg, po; format: ADME, organism-based, Macaca mulatta; conditions: in vivo
[27] = Distribution coefficient, log D of the compound by HPLC analysis; format: physicochemical; conditions: octanol/water
[28] = Volume of distribution in rhesus monkey at 0.5 mg/kg, iv and 2 mg/kg, po; format: ADME, organism-based, Macaca mulatta; conditions: in vivo
[29] = Tmax in Beagle dog at 0.5 mg/kg, iv and 2 mg/kg, po; format: ADME, organism-based, Canis lupus familiaris; conditions: in vivo
[30] = Volume of distribution in Sprague-Dawley rat at 1 mg/kg, iv and 4 mg/kg, po; format: ADME, organism-based; conditions: in vivo
[31] = molecular target: T1, Nuclear receptor subfamily 1 group I member 2; assay: Activation of human PXR at 10 uM; procedure, shortened: as §2
[32] = Volume of distribution in C57 mouse at 2 mg/kg, iv and 10 mg/kg, po; format: ADME, organism-based; conditions: in vivo
[33] = test system: Mus musculus; assay: Inhibition of 11beta-HSD1 in ICR mouse assessed as inhibition of conversion of [3H]-cortisone to [3H]-cortisol at 10 mg/kg, po administered 1 hr before [3H]-cortisone challenge; format: functional; procedure, shortened: as §1
[34] = molecular target: T2, 11-beta-hydroxysteroid dehydrogenase type 2 (Mus musculus, UniProt P51661); assay: Inhibition of mouse 11beta-HSD2 expressed in CHO-K1 cells assessed as conversion of [3H]-cortisol to [3H]-cortisone by scintillation proximity assay; format: cell-based; procedure, shortened: as §3
T2 sequence (P51661 whole entry): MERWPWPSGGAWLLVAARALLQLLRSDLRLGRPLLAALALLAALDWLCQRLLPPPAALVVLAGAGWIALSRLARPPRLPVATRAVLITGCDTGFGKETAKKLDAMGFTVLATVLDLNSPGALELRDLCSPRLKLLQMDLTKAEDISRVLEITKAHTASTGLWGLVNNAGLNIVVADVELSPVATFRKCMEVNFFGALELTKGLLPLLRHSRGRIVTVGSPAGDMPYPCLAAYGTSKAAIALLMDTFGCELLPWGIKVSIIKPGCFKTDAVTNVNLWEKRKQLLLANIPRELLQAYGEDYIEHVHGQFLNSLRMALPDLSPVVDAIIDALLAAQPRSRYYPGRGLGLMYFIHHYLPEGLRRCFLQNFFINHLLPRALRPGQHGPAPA

[35] = molecular target: T3, 11-beta-hydroxysteroid dehydrogenase type 2 (Homo sapiens, UniProt P80365); assay: Inhibition of human 11beta-HSD2 expressed in CHO-K1 cells assessed as conversion of [3H]-cortisol to [3H]-cortisone by scintillation proximity assay; format: cell-based
T3 sequence (P80365 whole entry): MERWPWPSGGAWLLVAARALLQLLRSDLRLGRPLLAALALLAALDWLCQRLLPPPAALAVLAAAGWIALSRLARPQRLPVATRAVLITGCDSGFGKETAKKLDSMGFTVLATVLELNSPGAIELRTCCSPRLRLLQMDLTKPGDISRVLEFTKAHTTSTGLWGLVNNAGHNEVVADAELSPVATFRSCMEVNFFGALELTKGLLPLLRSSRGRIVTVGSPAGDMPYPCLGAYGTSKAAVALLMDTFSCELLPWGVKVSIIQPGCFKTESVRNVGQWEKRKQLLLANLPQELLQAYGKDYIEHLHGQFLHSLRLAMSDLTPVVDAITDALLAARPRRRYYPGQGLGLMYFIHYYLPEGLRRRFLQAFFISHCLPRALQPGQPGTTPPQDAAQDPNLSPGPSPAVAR

Chain of 11-beta-hydroxysteroid dehydrogenase 1 (Mus musculus, UniProt P50172) (P50172 whole entry): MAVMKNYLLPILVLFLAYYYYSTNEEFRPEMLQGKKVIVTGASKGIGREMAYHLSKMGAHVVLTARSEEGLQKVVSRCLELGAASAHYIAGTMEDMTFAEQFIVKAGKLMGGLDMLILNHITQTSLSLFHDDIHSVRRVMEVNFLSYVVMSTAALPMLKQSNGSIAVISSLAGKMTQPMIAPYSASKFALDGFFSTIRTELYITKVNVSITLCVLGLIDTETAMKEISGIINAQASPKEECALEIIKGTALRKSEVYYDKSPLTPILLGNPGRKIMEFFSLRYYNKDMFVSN

SMILES: CCS(=O)(=O)CCC12CCC(c3nnc(-c4ccccc4C(F)(F)F)n3C)(CC1)CC2
- bioavailability [6]: 24%
- clearance [7]: 2.1 mL/min/kg
- Activity [8]: Active
- half-life [9]: 12.2 h
- solubility [10]: > 1000 µg/mL
- Vd [11]: 1.7 L/kg
- Activity [12]: Not Active
- clearance [13]: 2.9 mL/min/kg
- half-life [14]: 4.8 h
- half-life [15]: 4.9 h
- Activity [16]: Active
- clearance [17]: 1.9 mL/min/kg
- bioavailability [18]: 59%
- bioavailability [19]: 89%
- Tmax [20]: 5 h
- inhibition in vivo at 10 mg/kg [2]: 89%
- bioavailability [21]: 87%
- half-life [22]: 6.5 h
- Tmax [23]: 2 h
- Activity [24]: Active
- Tmax [25]: 2 h
- clearance [26]: 4 mL/min/kg
- inhibition in vivo at 10 mg/kg [4]: 76%
- logD [27]: 2.2
- Vd [28]: 1.6 L/kg
- Tmax [29]: 2 h
- Vd [30]: 1.1 L/kg
- Activity [31]: < 10%
- Vd [32]: 0.72 L/kg

SMILES: CCCCCC12CCC(c3nnc4n3CCCCCC4)(CC1)CC2
- bioavailability [6]: 6%
- inhibition in vivo at 10 mg/kg [2]: 51%
- IC50 [5]: 4 nM
- inhibition in vivo at 10 mg/kg [33]: 71%

SMILES: CC(O)CCCC12CCC(c3nnc4n3CCCCCC4)(CC1)CC2 (stereo not given)
- IC50 [1]: 19 nM
- inhibition in vivo at 10 mg/kg [2]: 41%
- IC50 [5]: 35 nM
- inhibition in vivo at 10 mg/kg [33]: 67%

Further molecules by falling IC50 [5], results first:

- bioavailability [6]: 25%
- clearance [7]: 21 mL/min/kg
- IC50 [1]: 1.3 nM
- IC50 [34]: > 4000 nM
- IC50 [35]: 4000 nM
- IC50 [5]: 1.2 nM
SMILES: CC(=O)CCCC12CCC(c3nnc(-c4ccccc4C(F)(F)F)n3C)(CC1)CC2
- inhibition in vivo at 10 mg/kg [2]: 90%
- inhibition in vivo at 10 mg/kg [4]: 32%

- IC50 [1]: 1.5 nM
- Activity [3]: Active
- IC50 [5]: 1.1 nM
SMILES: Cn1c(-c2ccccc2C(F)(F)F)nnc1C12CCC(COc3ccc(Cl)cc3)(CC1)CC2
- inhibition in vivo at 10 mg/kg [2]: 98%
- inhibition in vivo at 10 mg/kg [4]: 77%

From ChEMBL document CHEMBL1759916, “Bicyclo[2.2.2]octyltriazole inhibitors of 11β-hydoxysteroid dehydrogenase type 1. Pharmacological agents for the treatment of metabolic syndrome” (Bioorg Med Chem Lett, 2011)
